Laboratory results: ChEMBL document CHEMBL4406880, “Design, synthesis, and bioactivity of dihydropyrimidine derivatives as kinesin spindle protein inhibitors” (Bioorg Med Chem, 2019)

How the values were obtained:
Format in all cases: functional
NCI-H322M = assay: Growth inhibition of human NCI-H322M cells assessed as growth percentage at 10 uM incubated for 48 hrs by sulforhodamine B assay relative to control; details: read-out: Activity
Outline: (§1)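 NCI-60 one-dose screen. Cells in RPMI 1640 with 5% FBS and 2 mM L-glutamine, seeded at 5,000–40,000 cells/well according to doubling time, and preincubated overnight at 37 °C, 5% CO2. A time-zero plate was TCA-fixed at drug addition. Compound from DMSO stock, final 10 µM, 48 h; DMSO vehicle controls. Fixation with TCA, 10% final (16% for suspension cells). SRB stain, Tris solubilization, A515. Result given as % growth versus untreated cells.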

HCC 2998 = assay: Growth inhibition of human HCC2998 cells assessed as growth percentage at 10 uM incubated for 48 hrs by sulforhodamine B assay relative to control; details: HCC 2998, 48 h, read-out: Activity
Outline: (§2)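 NCI-60 one-dose screen: cells in RPMI 1640 with 5% FBS and 2 mM L-glutamine, plated at 5,000–40,000 cells/well and preincubated 24 h at 37 °C, 5% CO2. Compound is added from a DMSO stock to a final 10 µM and incubated 48 h. Cells are TCA-fixed and stained with sulforhodamine B, read at 515 nm. Output is % growth versus untreated control, with a time-zero plate.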

UO-31 = assay: Growth inhibition of human UO31 cells assessed as growth percentage at 10 uM incubated for 48 hrs by sulforhodamine B assay relative to control; details: UO-31, 48 h, read-out: Activity
Outline: (§3)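 NCI-60 single-dose screen. Cells were grown in RPMI 1640 with 5% FBS and 2 mM L-glutamine and plated at 5,000–40,000 cells/well. After an overnight preincubation at 37 °C in 5% CO2, compound was added at a final 10 µM from a DMSO stock, with DMSO/PBS controls. After 48 h, cells were TCA-fixed and stained with 0.4% SRB, and absorbance was read at 515 nm. Growth is given as a percentage of untreated control.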

UACC-62 = assay: Growth inhibition of human UACC62 cells assessed as growth percentage at 10 uM incubated for 48 hrs by sulforhodamine B assay relative to control; details: UACC-62, 48 h, read-out: Activity; outline: as §3
M14 = assay: Growth inhibition of human M14 cells assessed as growth percentage at 10 uM incubated for 48 hrs by sulforhodamine B assay relative to control; details: M14, 48 h, read-out: Activity; outline: as §1
OVCAR-3 = assay: Growth inhibition of human OVCAR3 cells assessed as growth percentage at 10 uM incubated for 48 hrs by sulforhodamine B assay relative to control; details: OVCAR-3, 48 h, read-out: Activity; outline: as §1
IGROV-1 = assay: Growth inhibition of human IGROV1 cells assessed as growth percentage at 10 uM incubated for 48 hrs by sulforhodamine B assay relative to control; details: IGROV-1, 48 h, read-out: Activity; outline: as §1
PC-3 = assay: Growth inhibition of human PC3 cells assessed as growth percentage at 10 uM incubated for 48 hrs by sulforhodamine B assay relative to control; details: PC-3, 48 h, read-out: Activity; outline: as §3
K562 = assay: Growth inhibition of human K562 cells assessed as growth percentage at 10 uM incubated for 48 hrs by sulforhodamine B assay relative to control; details: K562, 48 h, read-out: Activity; outline: as §1
SK-MEL-28 = assay: Growth inhibition of human SK-MEL-28 cells assessed as growth percentage at 10 uM incubated for 48 hrs by sulforhodamine B assay relative to control; details: SK-MEL-28, 48 h, read-out: Activity; outline: as §3
ACHN = assay: Growth inhibition of human ACHN cells assessed as growth percentage at 10 uM incubated for 48 hrs by sulforhodamine B assay relative to control; details: read-out: Activity; outline: as §2
UACC-257 = assay: Growth inhibition of human UACC257 cells assessed as growth percentage at 10 uM incubated for 48 hrs by sulforhodamine B assay relative to control; details: UACC-257, 48 h, read-out: Activity; outline: as §3
SF-295 = assay: Growth inhibition of human SF295 cells assessed as growth percentage at 10 uM incubated for 48 hrs by sulforhodamine B assay relative to control; details: SF-295, 48 h, read-out: Activity; outline: as §3
U-251 = assay: Growth inhibition of human U251 cells assessed as growth percentage at 10 uM incubated for 48 hrs by sulforhodamine B assay relative to control; details: U-251, 48 h, read-out: Activity; outline: as §3
NCI/ADR-RES = assay: Growth inhibition of human NCI/ADR-RES cells assessed as growth percentage at 10 uM incubated for 48 hrs by sulforhodamine B assay relative to control; details: read-out: Activity; outline: as §1
NCI-H460 = assay: Growth inhibition of human NCI-H460 cells assessed as growth percentage at 10 uM incubated for 48 hrs by sulforhodamine B assay relative to control; details: NCI-H460, 48 h, read-out: Activity; outline: as §1
OVCAR-4 = assay: Growth inhibition of human OVCAR4 cells assessed as growth percentage at 10 uM incubated for 48 hrs by sulforhodamine B assay relative to control; details: OVCAR-4, 48 h, read-out: Activity; outline: as §1
CAKI-1 = assay: Growth inhibition of human Caki1 cells assessed as growth percentage at 10 uM incubated for 48 hrs by sulforhodamine B assay relative to control; details: CAKI-1, 48 h, read-out: Activity; outline: as §2
RXF 393 = assay: Growth inhibition of human RXF393 cells assessed as growth percentage at 10 uM incubated for 48 hrs by sulforhodamine B assay relative to control; details: RXF 393, 48 h, read-out: Activity; outline: as §3
NCI-H23 = assay: Growth inhibition of human NCI-H23 cells assessed as growth percentage at 10 uM incubated for 48 hrs by sulforhodamine B assay relative to control; details: NCI-H23, 48 h, read-out: Activity; outline: as §1
786-0 = assay: Growth inhibition of human 786-0 cells assessed as growth percentage at 10 uM incubated for 48 hrs by sulforhodamine B assay relative to control; details: 786-0, 48 h, read-out: Activity; outline: as §2
HL-60(TB) = assay: Growth inhibition of human HL-60(TB) cells assessed as growth percentage at 10 uM incubated for 48 hrs by sulforhodamine B assay relative to control; details: HL-60, 48 h, read-out: Activity
Outline: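 NCI-60 single-dose screen. Cells in RPMI 1640 with 5% FBS and 2 mM L-glutamine are plated at 5,000–40,000 cells/well and preincubated overnight at 37 °C, 5% CO2. Compound is added from a DMSO stock at 10 µM final for 48 h. Cells are TCA-fixed (suspension cells 16% final) and stained with SRB. Absorbance is read at 515 nm, and percentage growth is calculated against untreated controls with a time-zero plate.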

SR = assay: Growth inhibition of human SR cells assessed as growth percentage at 10 uM incubated for 48 hrs by sulforhodamine B assay relative to control; details: read-out: Activity; outline: as §3
SF-539 = assay: Growth inhibition of human SF539 cells assessed as growth percentage at 10 uM incubated for 48 hrs by sulforhodamine B assay relative to control; details: SF-539, 48 h, read-out: Activity; outline: as §3

SMILES | growth at 10 µM (NCI-H322M) | growth at 10 µM (HCC 2998) | growth at 10 µM (UO-31) | growth at 10 µM (UACC-62) | growth at 10 µM (M14) | growth at 10 µM (OVCAR-3) | growth at 10 µM (IGROV-1) | growth at 10 µM (PC-3) | growth at 10 µM (K562) | growth at 10 µM (SK-MEL-28) | growth at 10 µM (ACHN) | growth at 10 µM (UACC-257) | growth at 10 µM (SF-295) | growth at 10 µM (U-251) | growth at 10 µM (NCI/ADR-RES) | growth at 10 µM (NCI-H460) | growth at 10 µM (OVCAR-4) | growth at 10 µM (CAKI-1) | growth at 10 µM (RXF 393) | growth at 10 µM (NCI-H23) | other results
CC1=C(C(=O)OC(C)C)C(c2ccc3c(c2)OCO3)NC(=S)N1 (racemic) | 108% | 115% | 84.5% | 85.2% | 99% | 121% | 99.9% | 86% | 107% | 106% | 99.3% | 100% | 95.8% | 102% | 101% | 110% | 98.4% | 93.8% | 106% | 99.2% | growth at 10 µM (786-0): 104%; growth at 10 µM (HL-60(TB)): 105%; growth at 10 µM (SR): 103%; growth at 10 µM (SF-539): 98.9%
CC(=O)N1C(=S)NC(C)=C(C(=O)OCc2ccccc2)C1c1ccc2c(c1)OCO2 (racemic) | 101% | 110% | 85.4% | 75.3% | 54% | 104% | 98% | 81.3% | 55.4% | 102% | 95.5% | 77.7% | 96.4% | 58.2% | 95.3% | 77.9% | 99.3% | 92.4% | 101% | 94% | growth at 10 µM (786-0): 96.8%; growth at 10 µM (HL-60(TB)): 33.6%; growth at 10 µM (SF-539): 84.2%
COCCOC(=O)C1=C(C)NC(=S)NC1c1ccc2c(c1)OCO2 (racemic) | 101% | 110% | 87.8% | 102% | 104% | 111% | 105% | 95.7% | 91.8% | 114% | 106% | 90.2% | 105% | 104% | 103% | 112% | 103% | 99.8% | 101% | 96.2% | growth at 10 µM (786-0): 107%; growth at 10 µM (HL-60(TB)): 92.1%; growth at 10 µM (SR): 95.5%; growth at 10 µM (SF-539): 99.2%
